Converted amounts (≈) assume the structure as drawn.
What was measured:
[1] = system: Histoplasma capsulatum; assay: Antifungal activity against Histoplasma capsulatum G217B ATCC 26032 at pH 7 measured over 5 days; type: functional, organism-based; settings: G217B ATCC 26032, 120 h
In short: (§1)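 Yeasts pre-grown in HMM (37 °C, 5% CO2) to exponential phase, counted by hemacytometer, diluted into RPMI buffered with 25 mM HEPES (pH 7.0) or 25 mM MOPS (pH 5.0) at 5 x 10^5 per well; two-fold dilutions 40 to 0.078 µM, 37 °C, agitated twice daily. A595 read over 5 days, normalized to DMSO controls; 4-day data fitted by 4-parameter regression for IC50; MIC = ≤10% growth.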

[2] = system: Cryptococcus neoformans; assay: Antifungal activity against wild type fluconazole-sensitive Cryptococcus neoformans serotype A H99 at pH 7 measured over 4 days; type: functional, organism-based; settings: var grubii H99 , 96 h
In short: (§2)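 YPD-grown exponential-phase yeasts, hemacytometer-counted, diluted into RPMI buffered to pH 7.0 with 25 mM HEPES (or pH 5.0 with […] for pH comparison) at 2 x 10^3 per well; two-fold series 40 to 0.078 µM, 37 °C, agitated twice daily. A595 followed over 4 days versus DMSO controls; day-3 turbidity fitted by 4-parameter regression for IC50; MIC = growth ≤10% of untreated.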

[3] = system: P388D1; assay: Cytotoxicity against mouse P388D1 cells assessed as reduction in cell viability after 72 hrs by resazurin-based fluorescence assay; settings: P388D1, 72 h
In short: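 P388D1 cells in Ham's F-12 + 10% FBS + 2 mM L-glutamine seeded at 5 x 10^3 per well, adhered overnight, exposed to compounds 80 to 0.3 µM for 72 h. Viability read as resorufin fluorescence (530/590 nm) after 0.1 mM resazurin, pre-saturation time points, versus untreated cells; three biological replicates; IC50 by non-linear regression.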

[4] = Therapeutic index, ratio of IC50 for mouse P388D1 cells to IC50 for Histoplasma capsulatum G217B ATCC 26032; type: toxicity; settings: read-out: Ratio IC50
In short: (§3)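 Ratio of P388D1 IC50 (72 h resazurin viability, 80 to 0.3 µM) to yeast IC50 from RPMI/HEPES pH 7.0 broth dilution with A595 turbidity and 4-parameter regression.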

[5] = Aqueous solubility of the compound at pH 5; type: physicochemical; settings: aqueous medium
[6] = Aqueous solubility of the compound at pH 7; type: physicochemical; settings: aqueous medium
[7] = Ratio of aqueous solubility at pH 5 to aqueous solubility at pH 7; type: physicochemical; settings: buffer
[8] = system: Histoplasma capsulatum; assay: Antifungal activity against Histoplasma capsulatum G217B ATCC 26032 at pH 5 measured over 5 days; type: functional, organism-based; settings: G217B ATCC 26032, 120 h; in short: as §1
[9] = system: Cryptococcus neoformans; assay: Antifungal activity against wild type fluconazole-sensitive Cryptococcus neoformans serotype A H99 at pH 5 measured over 4 days; type: functional, organism-based; settings: var grubii H99 , 96 h; in short: as §2
[10] = Therapeutic index, ratio of IC50 for mouse P388D1 cells to IC50 for wild type Cryptococcus neoformans serotype A H99; type: toxicity; settings: read-out: Ratio IC50; in short: as §3
[11] = system: Cryptococcus neoformans; assay: Antifungal activity against wild-type fluconazole-sensitive Cryptococcus neoformans serotype D B3501 measured over 4 days; type: functional, organism-based; settings: B3501, 96 h; in short: as §2
[12] = system: Cryptococcus neoformans; assay: Antifungal activity against fluconazole-resistant Cryptococcus neoformans serotype A TES9 harboring erg11 mutant measured over 4 days; type: functional, organism-based; settings: TES9, 96 h; in short: as §2
[13] = system: Cryptococcus neoformans; assay: Antifungal activity against fluconazole-resistant Cryptococcus neoformans serotype A MRL862 harboring erg11 mutant measured over 4 days; type: functional, organism-based; settings: MRL862, 96 h; in short: as §2
[14] = system: Histoplasma capsulatum; assay: Antifungal activity against RFP expressing Histoplasma capsulatum infected in LacZ-expressing mouse P388D1 cells incubated for 6 days measured daily by fluorescence assay; type: functional, organism-based
In short: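 LacZ-expressing P388D1 macrophages (3x10^4 per well, adhered 3 h) infected with RFP Histoplasma yeasts at MOI 1:2 for 3 h, medium replaced with F-12 + 10% serum, overnight at 37 °C, then compound gradient added for 6 days. RFP fluorescence (530/590 nm) read daily; day-4 values relative to untreated infected cells fitted by non-linear regression; triplicate.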

Row | SMILES | IC50 [1] [µM] | MIC90 [1] [µM] | IC50 [2] [µM] | IC50 [3] [µM] | selectivity ratio [4] | MIC90 [2] [µM] | other results
1 | O=C(CCC1CCCCC1)Nc1ncc(Cc2ccccn2)s1 | 8.09 | 20 (≈ 6.59 µg/mL) | > 20 | > 40 | > 5 |  | solubility [5]: 60 µg/mL (≈ 182 µM); solubility [6]: 40 µg/mL (≈ 121 µM); Ratio [7]: 1.5; IC50 [8]: > 20 µM; MIC90 [8]: > 40 µM; IC50 [9]: > 20 µM; MIC90 [9]: > 40 µM
2 | O=C(Nc1ncc(Cc2ccncc2)s1)C1CCCCC1 | > 20 |  | > 20 |  |  |  | solubility [5]: 1190 µg/mL (≈ 3950 µM); solubility [6]: 350 µg/mL (≈ 1160 µM); Ratio [7]: 3.4; IC50 [8]: > 20 µM; MIC90 [8]: > 40 µM; IC50 [9]: > 20 µM; MIC90 [9]: > 40 µM
3 | O=C(Nc1ncc(Cc2cccnc2)s1)C1CCCCC1 | > 20 |  | > 20 |  |  |  | solubility [5]: 590 µg/mL (≈ 1960 µM); solubility [6]: 340 µg/mL (≈ 1130 µM); Ratio [7]: 1.7; IC50 [8]: > 20 µM; MIC90 [8]: > 40 µM; IC50 [9]: > 20 µM; MIC90 [9]: > 40 µM
4 | O=C(CCC1CCCCC1)Nc1ncc(Cc2cccc3ccccc23)s1 | 0.6 | 1.25 (≈ 0.473 µg/mL) | > 20 | 27.6 | 46 | > 40 | 
5 | O=C(CCC1CCCCC1)Nc1ncc(Cc2cccc3c2CCCC3)s1 | 0.9 | 2.5 (≈ 0.956 µg/mL) | > 20 | 24.3 | 27 | > 40 | 
6 | O=C(CCC1CCCCC1)Nc1ncc(Cc2csc3ccccc23)s1 | 0.27 | 0.63 (≈ 0.242 µg/mL) | > 20 | 16.9 | 63 | > 40 | 
7 | O=C(CCC1CCCCC1)Nc1ncc(Cc2cccc3sccc23)s1 | 0.2 | 0.31 (≈ 0.119 µg/mL) | > 20 | > 40 | > 200 | > 40 | 
8 | O=C(Nc1ncc(Cc2cccc3nsnc23)s1)C1CCCCC1 | 1.54 | 2.5 (≈ 0.896 µg/mL) | 1.52 | > 40 | > 26 | 5 (≈ 1.79 µg/mL) | selectivity ratio [10]: > 26
9 | O=C(CCC1CCCCC1)Nc1ncc(Cc2ccncc2)s1 | 7.67 | 20 (≈ 6.59 µg/mL) | > 20 | > 40 | > 5 |  | solubility [5]: 140 µg/mL (≈ 425 µM); solubility [6]: 40 µg/mL (≈ 121 µM); Ratio [7]: 3.5; IC50 [8]: 11.1 µM; MIC90 [8]: 40 µM (≈ 13.2 µg/mL); IC50 [9]: > 20 µM; MIC90 [9]: > 40 µM
10 | O=C(CCC1CCCCC1)Nc1ncc(C(=O)c2cccc3ccccc23)s1 | 0.64 | 1.25 (≈ 0.491 µg/mL) | > 20 | > 40 | > 63 | > 40 | 
11 | O=C(Nc1ncc(Cc2cccc3ccoc23)s1)C1CCCCC1 | 0.42 | 1.25 (≈ 0.426 µg/mL) | 0.62 | > 40 | > 95 | 2.5 (≈ 0.851 µg/mL) | selectivity ratio [10]: > 65; IC50 [11]: 0.32 µM; MIC90 [11]: 0.63 µM (≈ 0.214 µg/mL); IC50 [12]: 0.41 µM; MIC90 [12]: 0.63 µM (≈ 0.214 µg/mL); IC50 [13]: 0.15 µM; MIC90 [13]: 0.63 µM (≈ 0.214 µg/mL)
12 | O=C(CCC1CCCCC1)Nc1ncc(Cc2cccc3nsnc23)s1 | > 20 | > 40 | > 20 |  |  | > 40 | 
13 | O=C(c1cnc(NC(=O)C2CCCCC2)s1)c1cccc2ccccc12 | 0.19 | 0.31 (≈ 0.113 µg/mL) | 0.89 | > 40 | > 211 | 2.5 (≈ 0.911 µg/mL) | selectivity ratio [10]: > 45; IC50 [11]: 0.38 µM; MIC90 [11]: 1.25 µM (≈ 0.456 µg/mL); IC50 [12]: 0.47 µM; MIC90 [12]: 1.25 µM (≈ 0.456 µg/mL); IC50 [13]: 0.41 µM; MIC90 [13]: 1.25 µM (≈ 0.456 µg/mL); MIC ([14]; 144 h): 1.25 µM (≈ 0.456 µg/mL); IC50 ([14]; P388D1, 144 h): 0.71 µM
14 | O=C(CCC1CCCCC1)Nc1ncc(CC2CCCC2)s1 | > 20 | > 40 | > 20 |  |  | > 40 | 
15 | O=C(CCC1CCCCC1)Nc1ncc(Cc2ccccc2)s1 | 0.8 | 1.25 (≈ 0.411 µg/mL) | > 20 | > 40 | > 50 | > 40 | 
